For assay [1], the system named is Streptococcus pneumoniae. The assay is described as follows: Antimicrobial activity against Streptococcus pneumoniae by agar dilution method. It counts as functional. The essentials:
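Agar dilution per CLSI on Mueller–Hinton agar holding drug dilutions from 0.12 to 8 µg/ml. Staphylococci and enterococci tested on plain MH agar, S. pneumoniae on MH agar with 5% sheep blood. Test compounds dissolved in 20% water in DMSO. Inoculum 10⁷ CFU/ml, incubated 35 °C for 18 h. MIC was the lowest concentration giving complete growth inhibition.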

The subject of assay [2] is Staphylococcus aureus. The assay is described as follows: Antimicrobial activity against Staphylococcus aureus ATCC 25923 by agar dilution method. (Agar dilution tests growth on a series of plates holding different concentrations.)
For assay [3], the system named is Escherichia coli. The assay is described as follows: Antimicrobial activity against Escherichia coli ATCC 25922. It counts as functional.
Assay [4] has as its system Enterococcus. Nature of the assay: Antimicrobial activity against vancomycin-resistant Enterococcus by agar dilution method. It counts as functional. The essentials:
(§1)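 Agar dilution per CLSI on Mueller-Hinton agar, test agents at 0.12 to 8 µg/ml; test compounds dissolved in 20% water in DMSO, linezolid in 40% water in ethanol, vancomycin in water. Clinical isolates inoculated at final 10^7 CFU/ml, incubated 35 °C for 18 h. MIC = lowest concentration completely inhibiting growth; reported as range across isolates.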

In assay [5] the test system is Staphylococcus aureus. Nature of the assay: Antimicrobial activity against Staphylococcus aureus ATCC 25922 in presence of 50% human plasma […]. It counts as functional. The settings on record: ATCC 25923, Plasma, in the assay text read “ATCC 25923” for “ATCC 25922”. The procedure, abridged:
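S. aureus ATCC 25923 tested in Mueller–Hinton broth supplemented with 50% human plasma. Test compounds dissolved in 20% water in DMSO. Inoculum 10⁷ CFU/ml, incubated 35 °C for 18 h. MIC was the lowest concentration completely inhibiting growth.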

For assay [6], the system named is Staphylococcus. The assay is described as follows: Antimicrobial activity against methicillin-resistant coagulase-negative Staphylococcus by agar dilution method. In kind it is functional. The procedure, abridged:
as §1

Assay [7] relates to Staphylococcus. Nature of the assay: Antimicrobial activity against methicillin-susceptible coagulase-negative staphylococcus by agar dilution method. It counts as functional. The procedure, abridged:
as §1

Assay [8] deals with Moraxella catarrhalis. Nature of the assay: Antimicrobial activity against Moraxella catarrhalis. In kind it is functional.
Assay [9] relates to Staphylococcus aureus. Nature of the assay: Antimicrobial activity against methicillin-resistant Staphylococcus aureus by agar dilution method. In kind it is functional. The essentials:
as §1

In assay [10] the test system is Enterococcus. Nature of the assay: Antimicrobial activity against vancomycin-sensitive Enterococcus by agar dilution method. In kind it is functional. The procedure, abridged:
as §1

Assay [11] relates to Staphylococcus aureus. The assay is described as follows: Antimicrobial activity against methicillin-susceptible Staphylococcus aureus by agar dilution method. It counts as functional. The procedure, abridged: as §1
Assay [12] has as its system Haemophilus influenzae. Nature of the assay: Antimicrobial activity against Haemophilus influenzae. In kind it is functional.

≈ marks a conversion by molar mass, not a printed value.

Consider `O=C(c1ccccc1F)N1CCN(c2ccc(N3C[C@H](Cn4ccnn4)OC3=O)cc2F)CC1`, for which the MIC was 1 µg/mL (≈ 2.13 µM) in assay [1]; 0.5 µg/mL (≈ 1.07 µM) in assay [2]; at least 8 µg/mL in [3]; 0.5 µg/mL (≈ 1.07 µM) in assay [4]; 8 µg/mL in assay [5]; 0.25 µg/mL (≈ 0.534 µM) in [6]. Also, the MIC is 0.25 µg/mL (≈ 0.534 µM) in assay [7]; at least 8 µg/mL in assay [8]; 0.25 µg/mL (≈ 0.534 µM) in [9]; 0.5 µg/mL (≈ 1.07 µM) in assay [10]; 0.25 µg/mL (≈ 0.534 µM) in assay [11]; at least 8 µg/mL in [12].

For the compound `O=C(c1ccc(F)cc1)N1CCN(c2ccc(N3C[C@H](Cn4ccnn4)OC3=O)cc2F)CC1`, the MIC is 0.5 µg/mL (≈ 1.07 µM) in assay [1]; 1 µg/mL (≈ 2.13 µM) in assay [2]; at least 8 µg/mL in assay [3]; 0.5 µg/mL (≈ 1.07 µM) in assay [4]; 4 µg/mL in [5]; 0.5 µg/mL (≈ 1.07 µM) in assay [6]. The MIC in [7] was 0.5 µg/mL (≈ 1.07 µM); in assay [8], at least 8 µg/mL; in [9], 0.5 µg/mL (≈ 1.07 µM); in [10] it was 1 µg/mL (≈ 2.13 µM); in assay [11] it was 0.5 µg/mL (≈ 1.07 µM); in assay [12], at least 8 µg/mL.

As for `O=C(c1ccccc1[N+](=O)[O-])N1CCN(c2ccc(N3C[C@H](Cn4ccnn4)OC3=O)cc2F)CC1`, the MIC is 0.5 µg/mL (≈ 1.01 µM) in assay [1]; 2 µg/mL (≈ 4.04 µM) in assay [2]; at least 8 µg/mL in assay [3]; 1 µg/mL (≈ 2.02 µM) in assay [4]; 2 µg/mL in [5]; 1 µg/mL (≈ 2.02 µM) in assay [6]. For the same compound, the MIC in [7] was 1 µg/mL (≈ 2.02 µM); in [8], at least 8 µg/mL; in assay [9] it was 0.5 µg/mL (≈ 1.01 µM); in [10], 2 µg/mL (≈ 4.04 µM); in assay [11], 1 µg/mL (≈ 2.02 µM); in assay [12], at least 8 µg/mL.

As to `O=C(c1cccc([N+](=O)[O-])c1)N1CCN(c2ccc(N3C[C@H](Cn4ccnn4)OC3=O)cc2F)CC1`, the MIC was 0.25 µg/mL (≈ 0.505 µM) in assay [1]; 2 µg/mL (≈ 4.04 µM) in assay [2]; at least 8 µg/mL in assay [3]; 0.5 µg/mL (≈ 1.01 µM) in assay [4]; 2 µg/mL in [5]; 0.25 µg/mL (≈ 0.505 µM) in assay [6]. Moreover, the MIC in assay [7] is 0.5 µg/mL (≈ 1.01 µM); in assay [8], at least 8 µg/mL; in [9], 0.25 µg/mL (≈ 0.505 µM); in assay [10] it was 0.5 µg/mL (≈ 1.01 µM); in [11], 0.25 µg/mL (≈ 0.505 µM); in assay [12], at least 8 µg/mL.

As for `Cc1ccccc1C(=O)N1CCN(c2ccc(N3C[C@H](Cn4ccnn4)OC3=O)cc2F)CC1`, the MIC in assay [1] is 1 µg/mL (≈ 2.15 µM); in assay [2], 2 µg/mL (≈ 4.31 µM); in [3], at least 8 µg/mL; in assay [4] it was 1 µg/mL (≈ 2.15 µM); in [5], 8 µg/mL; in [6], 0.5 µg/mL (≈ 1.08 µM). In addition, the MIC in assay [7] is 0.5 µg/mL (≈ 1.08 µM); in assay [8], at least 8 µg/mL; in [9] it was 0.5 µg/mL (≈ 1.08 µM); in assay [10] it was 1 µg/mL (≈ 2.15 µM); in [11], 0.5 µg/mL (≈ 1.08 µM); in [12], at least 8 µg/mL.

With `Cc1cccc(C(=O)N2CCN(c3ccc(N4C[C@H](Cn5ccnn5)OC4=O)cc3F)CC2)c1`, the MIC in [1] was 1 µg/mL (≈ 2.15 µM); in assay [2] it was 0.5 µg/mL (≈ 1.08 µM); in assay [3] it was at least 8 µg/mL; in [4], 0.5 µg/mL (≈ 1.08 µM); in [5] it was 8 µg/mL; in assay [6], 0.25 µg/mL (≈ 0.538 µM). Further, the MIC in assay [7] was 0.25 µg/mL (≈ 0.538 µM); in [8] it was at least 8 µg/mL; in [9], 0.25 µg/mL (≈ 0.538 µM); in assay [10] it was 0.5 µg/mL (≈ 1.08 µM); in [11], 0.25 µg/mL (≈ 0.538 µM); in assay [12], at least 8 µg/mL.

With `Cc1ccc(C(=O)N2CCN(c3ccc(N4C[C@H](Cn5ccnn5)OC4=O)cc3F)CC2)cc1`, the MIC was 2 µg/mL (≈ 4.31 µM) in [1]; 1 µg/mL (≈ 2.15 µM) in [2]; at least 8 µg/mL in assay [3]; 0.5 µg/mL (≈ 1.08 µM) in assay [4]; 8 µg/mL in assay [5]; 0.5 µg/mL (≈ 1.08 µM) in assay [6]. Moreover, the MIC in [7] is 0.5 µg/mL (≈ 1.08 µM); in assay [8] it was at least 8 µg/mL; in assay [9] it was 0.5 µg/mL (≈ 1.08 µM); in [10], 1 µg/mL (≈ 2.15 µM); in assay [11] it was 0.5 µg/mL (≈ 1.08 µM); in assay [12], at least 8 µg/mL.

As to `COc1cccc(C(=O)N2CCN(c3ccc(N4C[C@H](Cn5ccnn5)OC4=O)cc3F)CC2)c1`, the MIC in [1] is 0.25 µg/mL (≈ 0.52 µM); in [2] it was 2 µg/mL (≈ 4.16 µM); in [3], at least 8 µg/mL; in assay [4], 0.5 µg/mL (≈ 1.04 µM); in assay [5] it was 4 µg/mL; in [6], 0.25 µg/mL (≈ 0.52 µM). Moreover, the MIC in assay [7] is 0.25 µg/mL (≈ 0.52 µM); in assay [8], at least 8 µg/mL; in assay [9] it was 0.25 µg/mL (≈ 0.52 µM); in [10], 0.5 µg/mL (≈ 1.04 µM); in assay [11], 0.25 µg/mL (≈ 0.52 µM); in [12], at least 8 µg/mL.

As to `COc1ccc(C(=O)N2CCN(c3ccc(N4C[C@H](Cn5ccnn5)OC4=O)cc3F)CC2)cc1`, the MIC in [1] is 0.5 µg/mL (≈ 1.04 µM); in assay [2], 2 µg/mL (≈ 4.16 µM); in assay [3] it was at least 8 µg/mL; in assay [4], 1 µg/mL (≈ 2.08 µM); in assay [5], 8 µg/mL; in [6] it was 1 µg/mL (≈ 2.08 µM). For the same compound, the MIC is 0.5 µg/mL (≈ 1.04 µM) in assay [7]; at least 8 µg/mL in assay [8]; 0.5 µg/mL (≈ 1.04 µM) in assay [9]; 1 µg/mL (≈ 2.08 µM) in assay [10]; 1 µg/mL (≈ 2.08 µM) in assay [11]; at least 8 µg/mL in [12].

Turning to `O=C(/C=C/c1ccccc1)N1CCN(c2ccc(N3C[C@H](Cn4ccnn4)OC3=O)cc2F)CC1`, the MIC in assay [1] was 1 µg/mL (≈ 2.1 µM); in assay [2], 0.5 µg/mL (≈ 1.05 µM); in [3] it was at least 8 µg/mL; in [4], 0.25 µg/mL (≈ 0.525 µM); in assay [5], above 8 µg/mL; in [6], 0.25 µg/mL (≈ 0.525 µM). The MIC in [7] was 0.25 µg/mL (≈ 0.525 µM); in assay [8], at least 8 µg/mL; in assay [9], 0.25 µg/mL (≈ 0.525 µM); in assay [10], 0.5 µg/mL (≈ 1.05 µM); in assay [11] it was 0.25 µg/mL (≈ 0.525 µM); in assay [12], at least 8 µg/mL.

`O=C(c1cccc(F)c1)N1CCN(c2ccc(N3C[C@H](Cn4ccnn4)OC3=O)cc2F)CC1`: the MIC in assay [1] was 0.5 µg/mL (≈ 1.07 µM); in [2] it was 1 µg/mL (≈ 2.13 µM); in assay [3], at least 8 µg/mL; in [4], 0.5 µg/mL (≈ 1.07 µM); in assay [5], 4 µg/mL; in assay [6], 0.5 µg/mL (≈ 1.07 µM). Also, the MIC in [7] was 0.5 µg/mL (≈ 1.07 µM); in [8], at least 8 µg/mL; in assay [9], 0.25 µg/mL (≈ 0.534 µM); in assay [10], 0.5 µg/mL (≈ 1.07 µM); in [11], 0.25 µg/mL (≈ 0.534 µM); in assay [12], at least 8 µg/mL.

On to `O=C(c1ccc([N+](=O)[O-])cc1)N1CCN(c2ccc(N3C[C@H](Cn4ccnn4)OC3=O)cc2F)CC1`, for which the MIC is 1 µg/mL (≈ 2.02 µM) in assay [1]; 2 µg/mL (≈ 4.04 µM) in assay [2]; at least 8 µg/mL in [3]; 2 µg/mL (≈ 4.04 µM) in assay [4]; 4 µg/mL in assay [5]; 1 µg/mL (≈ 2.02 µM) in assay [6]. In addition, the MIC is 1 µg/mL (≈ 2.02 µM) in [7]; at least 8 µg/mL in [8]; 1 µg/mL (≈ 2.02 µM) in assay [9]; 2 µg/mL (≈ 4.04 µM) in [10]; 2 µg/mL (≈ 4.04 µM) in assay [11]; at least 8 µg/mL in assay [12].

For the compound `COc1ccccc1C(=O)N1CCN(c2ccc(N3C[C@H](Cn4ccnn4)OC3=O)cc2F)CC1`, the MIC in [1] was 1 µg/mL (≈ 2.08 µM); in [2], 1 µg/mL (≈ 2.08 µM); in [3] it was at least 8 µg/mL; in assay [4], 1 µg/mL (≈ 2.08 µM); in assay [5] it was 4 µg/mL; in assay [6] it was 0.25 µg/mL (≈ 0.52 µM). For the same compound, the MIC in assay [7] is 0.25 µg/mL (≈ 0.52 µM); in assay [8], at least 8 µg/mL; in [9], 1 µg/mL (≈ 2.08 µM); in assay [10], 1 µg/mL (≈ 2.08 µM); in [11] it was 0.5 µg/mL (≈ 1.04 µM); in [12], at least 8 µg/mL.

Source of the values: ChEMBL document CHEMBL1142890, “Structure-antibacterial activity of arylcarbonyl- and arylsulfonyl-piperazine 5-triazolylmethyl oxazolidinones” (2007).
